Screening data: PubChem BioAssay, several laboratories
Dynein transport: inhibitors of GR-EGFP nuclear translocation, primary screen, dynein cargo transport inhibitor project, imaging, high-content, 3617.4 mouse cells. test concentration mostly 20 µM; stimulated with dexamethasone, 1 µM; active compounds read low. z-score, hits read low. hit rate 0.47% among 220,000. AID 1381, 2008;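 active = plate z-score of nuclear minus cytoplasmic receptor signal below a set negative limit, without overly bright fluorescence or cell loss, cut at about -3.5 in these data, passing the limit was not always enough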;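 also: z-score of nuclear minus cytoplasmic ring GR-EGFP intensity difference per well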
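Schedule: 48 h induction, then 1 h compound, then 30 min agonist, 37 °C. Buffer or medium: tetracycline-free induction medium containing charcoal-stripped FBS. Reagent: 1.0 µM final dexamethasone stimulus. Evaluation: nuclear versus cytoplasmic GR-EGFP signal, averaged per well. Signal: high-content fluorescence imaging after fixation.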
EP2 mod: EP2 receptor modulators, cAMP readout, primary screen, cell-based, HTRF cAMP, PGE2 stimulation | Prostaglandin E2 receptor EP2 subtype (Homo sapiens), P43116 | EP2-expressing cells, cAMP HTRF FRET, PGE2 co-stimulation | induction, % at 25 µM | hit rate 0.83% among 260,000 | AID 940, 2007;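 active = compounds whose cAMP rise, as percent of the full-agonist control response, exceeds 60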;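 also: rat C6 glioma line stably carrying human EP2 under a CMV promoter; the protocol text gives 20 µM as final concentration; 100% = response of wells given 1 µM PGE2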
Target sequence (P43116 whole entry, looked up): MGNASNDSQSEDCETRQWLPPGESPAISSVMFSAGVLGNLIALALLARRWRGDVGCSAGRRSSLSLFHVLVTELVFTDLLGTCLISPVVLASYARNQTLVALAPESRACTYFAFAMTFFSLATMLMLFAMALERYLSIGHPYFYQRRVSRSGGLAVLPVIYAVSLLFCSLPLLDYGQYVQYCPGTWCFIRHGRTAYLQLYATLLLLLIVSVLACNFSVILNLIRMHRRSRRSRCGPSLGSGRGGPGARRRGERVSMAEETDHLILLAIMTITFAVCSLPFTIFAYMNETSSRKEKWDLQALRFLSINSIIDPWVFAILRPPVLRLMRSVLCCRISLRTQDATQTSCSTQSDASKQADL
Hsp70 activator: Hsp70 transcriptional activators, primary screen, cell-based, HeLa, Hsp70 promoter luciferase, luminescence, 10 µM | HeLa Hsp70 promoter luciferase reporter; scaled: vehicle 0, proteasome-inhibitor control 100% | activation, % at 10 µM | hit rate 0.04% among 200,000 | AID 1203, 2008;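 active = activation above the mean across all tested compounds plus 3 SD, cutoff set per campaign, cut at about 5.5% in these data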;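 also: 100% = MG132 at 30 µM as the positive control and 0% = DMSO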
PGE2 EP2 inh: human EP2 receptor antagonists, primary screen, TR-FRET cAMP, C6 glioma cells; C6 glioma cells expressing human EP2; cells stimulated with saturating PGE2; inhibition, % at 25 µM; hit rate 0.52% among 260,000; Prostaglandin E2 receptor EP2 subtype (Homo sapiens), P43116;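 active = percent inhibition above 40 after rounding to a whole number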;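 also: rat C6 glioma host cells with rolipram phosphodiesterase inhibitor present; the protocol text gives 20 µM as final concentration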
Numbers without * were called inactive; nt = no result shown; ! = repeats disagree. Shown are actives, neighbours in structure and some others; about 1.7% of the full set was active somewhere.

SMILES | Dynein transport | EP2 mod | Hsp70 activator | PGE2 EP2 inh
CCn1c(Cc2ccccc2)nnc1SCC(=O)N1CCC(C)CC1 | nt | -29 | nt | 8
Cc1cc(NC(=O)c2ccc(C)s2)n(-c2nc3ccccc3[nH]2)n1 | 1 | 63* | 0 | 10
CCOc1ccc(N(Cc2ccc(OC)c(OC)c2)C(=O)c2ccco2)cc1 | 1.1 | 0 | 0 | 6
COC(=O)c1ccc(Cl)c(NC(=O)CN2C(=O)c3cccc4cccc2c34)c1 | nt | -19 | nt | 12
COc1ccc(C(=O)/C=C/C(=O)N(Cc2ccccc2OC)C(C(=O)NC2CCCCC2)c2ccncc2)c(O)c1 (configuration not stated) | -0.51 | -8 | 0 | 6
Nc1ncc(CN2CCC(O)(c3ccccc3F)CC2)cn1 | nt | -6 | nt | 1
CN(C)/C=C(/C(=O)c1ccccc1)n1cncn1 | -0.81 | 33 | 0 | 10
CCc1ccc2c(c1)-c1c(s[s+]c1SC(C)=O)C(C)(C)N2 | nt | 65* | nt | 9
CCN(CC)C(=O)N1CCC(Cn2nc(-c3ccc(OC)cc3)ccc2=O)CC1 | nt | -7 | nt | nt
CCN1CCc2c(sc(NC(=S)NC(=O)/C=C/c3ccccc3)c2C(N)=O)C1 | nt | -177 | nt | 84*
CSc1ccc(-c2nnn(Cc3ccc(Br)cc3)n2)cc1 | 3.8 | -42 | 0 | 43*
O=C(C[N+]12CN3CN(CN(C3)C1)C2)c1ccc(-c2ccccc2)cc1 | nt | 4 | nt | 58*
CCCCCCCCCCCC1=C(O)C(=O)C=C(O)C1=O | nt | -15 | nt | 65*!
O=C1CCCc2ccccc2N1Cc1ccccc1Cl | 0.78 | 16 | -1 | 11
COc1cccc(C2C=C(c3ccc(Br)s3)Nc3ncnn32)c1OC (configuration not stated) | 0.29 | -43 | 0 | 112*
COCCN1C(=O)C(=O)/C(=C(\O)c2ccccc2)C1c1cc(OC)c(OC)c(OC)c1 (configuration not stated) | nt | -14 | nt | 5
Cc1nc2c(C(=O)Nc3ccc(N4CCOCC4)cc3)snc2c(=O)[nH]1 | nt | 5 | nt | 15
CCN(CC)CCNC(=O)CSc1c2c(nc3cc(Cl)ccc13)CCCC2 | -3.9* | -12 | 0 | 9
O=C(Oc1ccccc1/C=C\C(=O)c1cc2ccccc2o1)c1ccccc1 | -3.1 | 31 | 0 | 7
O=C(Nc1nc(-c2nc3ccccc3s2)cs1)C1COc2ccccc2O1 (configuration not stated) | 0.032 | -43 | 0 | 42*
Cc1sc(N)c(C(=O)c2ccc(Br)cc2)c1C | nt | 71* | nt | 14
O=C(Nc1cc2c(cc1C(=O)c1ccccc1)OCCO2)c1cccs1 | nt | 16 | nt | 7
COc1ccc(OC)c(-c2csc(N(C)C(=O)C3CCCCC3)n2)c1 | nt | -14 | nt | 25
COc1ccc(Cl)cc1S(=O)(=O)N1CCNCC1 | nt | -5 | nt | 12
CC(C)=Cc1oc2ccc([N+](=O)[O-])cc2c1N1CC(C)OC(C)C1 (configuration not stated) | -0.54 | 62* | 0 | 9
SMILES | Dynein transport | EP2 mod | Hsp70 activator | PGE2 EP2 inh
CN(C)CCCN1c2ccccc2Sc2cnccc21 | nt | -16 | nt | 45*
COc1ccc(N2C(=O)CC(Sc3nnc(-c4ccccc4)o3)C2=O)cc1 (configuration not stated) | -4.1* | 28 | 1 | 7
Cc1cccc(C(CC(=O)NCc2ccco2)c2ccccc2)c1O (configuration not stated) | 0.002 | 34 | 0 | 7
CCOC(=O)c1oc2ccccc2c1NC(=O)c1cccc(OC)c1 | -0.21 | 63* | 0 | 5
CC1=NN(c2ccc([N+](=O)[O-])cc2)C(c2ccccc2)C1 (configuration not stated) | -0.47 | 62* | 0 | 8
CCc1nc(NCc2ccccc2)c(C#N)c2c1CCCC2 | 0.28 | 64* | 0 | 2
CCn1c(C(C)NC(=O)c2ccc(Cl)c(Cl)c2)n[nH]c1=S (configuration not stated) | nt | -18 | nt | 7
CC1CCN(Cc2nc3c(c(=O)n(C)c(=O)n3C)n2Cc2c(F)cccc2Cl)CC1 | -0.095 | nt | 0 | nt
Cc1ccc(-c2csc3nc(C)n(N)c(=O)c23)o1 | -0.27 | -20 | 1 | 13
CCn1c(=S)[nH]c2scc(-c3cccs3)c2c1=O | 1.8 | -17 | 0 | 70*
Cn1c(=O)c2c(nc(NCCNc3nc4c(c(=O)n(C)c(=O)n4C)n3C)n2C)n(C)c1=O | nt | 20 | nt | 45*
CCOc1ccc(C(=O)NCCCN2CCOCC2)cc1OCC | -0.069 | -24 | 0 | 8
CCOc1ccc(/C(O)=C2/C(=O)C(=O)NC2c2cccnc2)cc1 (configuration not stated) | nt | 33 | nt | 12
COc1ccc(C2(O)CCN(CC(O)c3ccc(Cl)c(Cl)c3)CC2)cc1 (configuration not stated) | nt | -188 | nt | 8
CCCC(c1nnnn1C1CCCCC1)N(Cc1ccco1)Cc1cc2cc(CC)ccc2[nH]c1=O (configuration not stated) | nt | 82* | nt | 8
COc1ccc2nc3cc(Cl)ccc3c(Nc3ccc(O)c(CN4CCN(C)CC4)c3)c2c1 | nt | -34 | nt | 90*
COC(CN(C(=O)CCl)C(C(=O)NC1CCCCC1)c1ccccc1C)OC (configuration not stated) | -1.9 | 31 | 0 | 11
CN(C)S(=O)(=O)c1ccc(C(=O)OCc2nnc(-c3ccccc3)o2)cc1 | -0.14 | -15 | nt | 5
CCc1nc(NCCC(C)C)c(C#N)c2c1CCCC2 | -1.1 | 43 | 0 | 12
Cc1nc([N+](=O)[O-])c(SCC(=O)NN)n1Cc1ccccc1 | nt | 0 | nt | 10
Cc1ccc(S(=O)(=O)O[C@H]2C[C@@H](C(C)(C)C)CC[C@@H]2c2ccccc2)cc1 | nt | 32 | nt | 43*
CCC(C)NC(=O)C1CCN(C(=O)c2ccc(Cl)cc2)CC1 (configuration not stated) | nt | -16 | nt | 10
O=C(Nc1ccc(C(=O)O)cc1)/C(=C/c1cccc(Br)c1)NC(=O)c1ccco1 | 0.53 | 63* | 0 | 5
Cc1ccccc1OCC(O)CN(Cc1ccccc1O)C1CCCCC1 (configuration not stated) | 0.83 | 29 | 0 | 9
CC[C@@H](Cn1ncc2ccccc2c1=O)NC(=O)c1c(-n2cnnn2)sc2c1CCCC2 | nt | 12 | nt | 12
SMILES | Dynein transport | EP2 mod | Hsp70 activator | PGE2 EP2 inh
Cc1cc([N+](=O)[O-])c(C(C)(C)C)cc1N | 1.3 | 10 | 0 | 9
Cc1cccc2cc(C#N)c(N3CCCCC3)nc12 | nt | 74* | nt | 11
COC(=O)[C@@H]1CN(C(=O)Cc2ccc(Cl)cc2)C[C@H]1c1ccc(OC)cc1 | nt | -9 | nt | nt
COc1ccccc1CCNC(=O)Cn1nc(C)n2c(cc3oc(C)cc32)c1=O | nt | -29 | nt | 0
CSc1nc(-c2ccccc2)c(C#N)c(=O)[nH]1 | -0.17 | 42 | nt | 18
Cc1ccc(C)n1Cc1ccccc1Cl | -0.73 | 65* | 0 | 4
Cc1cc(C)c2nc(NC(=O)c3cccnc3)sc2c1 | nt | -78 | nt | 13
Cc1ccc(Cl)cc1N1CC(O)=C(c2nc3ccccc3c(=O)[nH]2)C1=N | nt | -75 | nt | 12
Cc1cc(N)n(-c2ncnc3scc(-c4ccc(Cl)cc4)c23)n1 | 0.51 | -45 | 0 | 11
CCc1nc(N2CCCCC2C)c2oc3ccccc3c2n1 (configuration not stated) | -0.31 | 48 | 0 | 3
CCN(CC)c1c(-c2ccccc2)c2cc(C)ccc2[nH]c1=O | -0.14 | 61* | 0 | 10
